Among the data in ChEMBL document CHEMBL1134852, “A new class of potent nonpeptide luteinizing hormone-releasing hormone (LHRH) antagonists: design and synthesis of 2-phenylimidazo[1,2-a]pyrimidin-5-ones” (Bioorg Med Chem Lett, 2002) are IC50 values, retold here.

Each structure is given as a SMILES string. pIC50: −log10 of the molar value.

This experiment deals with T1, Gonadotropin-releasing hormone receptor (Homo sapiens, UniProt P30968).
T1 sequence (P30968 whole entry): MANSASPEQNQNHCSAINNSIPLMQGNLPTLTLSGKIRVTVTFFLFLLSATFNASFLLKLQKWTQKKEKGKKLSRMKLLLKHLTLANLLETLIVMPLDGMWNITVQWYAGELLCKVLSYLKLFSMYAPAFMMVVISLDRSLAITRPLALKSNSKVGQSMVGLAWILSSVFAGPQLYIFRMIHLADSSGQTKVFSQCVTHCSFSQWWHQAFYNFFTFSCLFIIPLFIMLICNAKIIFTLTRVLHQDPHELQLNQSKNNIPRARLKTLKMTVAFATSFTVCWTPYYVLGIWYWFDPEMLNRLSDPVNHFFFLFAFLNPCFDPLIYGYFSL
The experiment in a line: In vitro inhibition of specific [125I]leuprorelin binding to the cloned human LHRH receptor expressed in chinese hamster ovary cells. In kind it is cell-based, CHO. A digest of the protocol:
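Membranes from CHO cells expressing the receptor (0.2 mg/mL) incubated with [125I][Tyr5]leuprorelin (0.12–0.15 nM) and varied test compound, 60 min at 25 °C, Tris 25 mM/EDTA/0.1% BSA/protease inhibitors buffer, pH 7.5. Stopped with ice-cold buffer, filtered on PEI-coated glass fibre, radioactivity counted. Nonspecific binding with […] unlabeled leuprorelin; IC50 from pseudo-Hill fit.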
The pIC50 is the negative decadic logarithm of the IC50, by convention in mol/L. Higher therefore signals a small IC50. As for `CCOC(=O)c1cn(Cc2c(F)cccc2F)c2nc(-c3ccc(NC(=O)c4ccccc4)cc3)c(CN(C)Cc3ccccc3)n2c1=O`, the pIC50 is 7.70. For the compound `CCOC(=O)c1cn(Cc2c(F)cccc2F)c2nc(-c3ccc(NC(=O)NOC)cc3)c(CN(C)Cc3ccccc3)n2c1=O`, the pIC50 is 9.15. This pIC50 lies 1.45 log units higher than the previous one.

Compound `C=CC(=O)Nc1ccc(-c2nc3n(Cc4c(F)cccc4F)cc(C(=O)OCC)c(=O)n3c2CN(C)Cc2ccccc2)cc1` had a pIC50 of 8.52. This pIC50 lies 0.63 log units lower than the previous one.

For `CCNC(=O)Nc1ccc(-c2nc3n(Cc4c(F)cccc4F)cc(C(=O)OC(C)C)c(=O)n3c2CN(C)Cc2ccccc2)cc1`, the pIC50 was 9.52. The result for `CCOC(=O)c1cn(Cc2c(F)cccc2F)c2nc(-c3ccc(NC(=O)c4ccoc4)cc3)c(CN(C)Cc3ccccc3)n2c1=O` reads 8.52; that for `CCOC(=O)c1cn(Cc2c(F)cccc2F)c2nc(-c3ccc(NC(=O)c4ccsc4)cc3)c(CN(C)Cc3ccccc3)n2c1=O`, 8.15.

With `CCOC(=O)c1cn(Cc2c(F)cccc2F)c2nc(-c3ccc(NC(=O)CC)cc3)c(CN(C)Cc3ccccc3)n2c1=O`, the pIC50 is 8.00. As to `CCOC(=O)c1cn(Cc2c(F)cccc2F)c2nc(-c3ccc(NC(=O)C(C)C)cc3)c(CN(C)Cc3ccccc3)n2c1=O`, the pIC50 is 7.52. The result for `CCOC(=O)c1cn(Cc2c(F)cccc2F)c2nc(-c3ccc(NC(=O)C4CC4)cc3)c(CN(C)Cc3ccccc3)n2c1=O` reads 8.30; that for `CONC(=O)Nc1ccc(-c2nc3n(Cc4c(F)cccc4F)cc(C(=O)OC(C)C)c(=O)n3c2CN(C)Cc2ccccc2)cc1`, 9.40.
